Reference: ChEMBL document CHEMBL1141075, “4-Oxo-4,7-dihydrothieno[2,3-b]pyridines as non-nucleoside inhibitors of human cytomegalovirus and related herpesvirus polymerases” (J Med Chem, 2005)

How the values were obtained:
[1] = Toxicity on uninfected human foreskin fibroblast cells determined in microscopic evaluation and quantitative neutral red dye uptake assay; type: cell-based; conditions: uninfected human foreskin fibroblast (HFF) cells
In short: (§1)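 Uninfected cells were seeded as subconfluent monolayers and exposed to compound for 3 days. Viability was judged both by microscopic inspection and by quantitative neutral red dye uptake, giving CC50.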

[2] = biological target: T1, DNA polymerase catalytic subunit (Herpes simplex virus (type 1 / strain 17), UniProt P04293); assay: Inhibition of herpes simplex virus type 1 DNA polymerase (95 uL) activity in a solution containing […] HEPES (pH 7.5), incubation for 12 minutes at 26 degrees C; set-up: species or system Human alphaherpesvirus 1
T1 sequence (P04293 whole entry): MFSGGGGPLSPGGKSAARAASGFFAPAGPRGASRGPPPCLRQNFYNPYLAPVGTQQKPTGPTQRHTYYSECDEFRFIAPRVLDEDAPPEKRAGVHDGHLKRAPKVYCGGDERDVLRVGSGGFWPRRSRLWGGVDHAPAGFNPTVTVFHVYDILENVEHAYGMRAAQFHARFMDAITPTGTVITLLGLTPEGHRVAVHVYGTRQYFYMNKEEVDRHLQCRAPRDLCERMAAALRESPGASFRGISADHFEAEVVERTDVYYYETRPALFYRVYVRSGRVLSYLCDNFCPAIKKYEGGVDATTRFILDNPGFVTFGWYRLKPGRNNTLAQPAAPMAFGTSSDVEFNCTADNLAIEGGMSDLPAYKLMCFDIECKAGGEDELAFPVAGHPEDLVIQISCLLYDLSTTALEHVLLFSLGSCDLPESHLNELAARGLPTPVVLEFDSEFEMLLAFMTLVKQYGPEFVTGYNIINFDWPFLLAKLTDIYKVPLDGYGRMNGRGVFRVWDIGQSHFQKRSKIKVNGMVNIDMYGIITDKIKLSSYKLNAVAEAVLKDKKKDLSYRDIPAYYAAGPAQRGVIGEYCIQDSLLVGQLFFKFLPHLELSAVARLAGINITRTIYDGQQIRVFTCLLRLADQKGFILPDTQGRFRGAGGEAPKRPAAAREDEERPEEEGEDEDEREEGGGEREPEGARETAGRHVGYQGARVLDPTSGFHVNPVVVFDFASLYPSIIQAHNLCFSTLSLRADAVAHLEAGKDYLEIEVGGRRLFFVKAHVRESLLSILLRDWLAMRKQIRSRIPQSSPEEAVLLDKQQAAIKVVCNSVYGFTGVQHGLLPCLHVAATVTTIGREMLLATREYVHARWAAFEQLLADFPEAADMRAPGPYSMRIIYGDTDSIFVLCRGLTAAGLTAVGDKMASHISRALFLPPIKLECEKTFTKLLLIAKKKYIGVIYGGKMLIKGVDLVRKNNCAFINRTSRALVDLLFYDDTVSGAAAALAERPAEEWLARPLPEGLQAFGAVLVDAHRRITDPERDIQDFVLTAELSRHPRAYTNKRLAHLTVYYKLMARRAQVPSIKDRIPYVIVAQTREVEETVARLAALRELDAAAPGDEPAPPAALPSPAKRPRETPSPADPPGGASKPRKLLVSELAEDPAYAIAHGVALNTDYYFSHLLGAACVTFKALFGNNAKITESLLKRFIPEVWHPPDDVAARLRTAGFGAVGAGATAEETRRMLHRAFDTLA

Vero [3] = assay: Antiviral activity against herpes simplex virus type 1 (KOS strain) grown on human foreskin fibroblast cells determined by vedduction in plaque formation upon incubation at 37 degrees C with the compound dissolved in DMSO until plaque were formed; type: functional, cell-based
In short: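 HSV-1 KOS, about 50 PFU per well, was adsorbed for 1 h at 37 °C. The inoculum was then replaced with drug dilutions from 200-fold DMSO stocks in DMEM containing 10% FBS and 0.8% carboxymethyl cellulose. Cultures were kept at 37 °C until plaques appeared. Plaques were counted microscopically or by crystal violet staining (0.1% in 20% ethanol). IC50 came from linear regression of % inhibition relative to the uninhibited control.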

HFF [4] = assay: Antiviral activity against Varicella-Zoster virus (Webster strain) grown on human foreskin fibroblast cells determined by vedduction in plaque formation upon incubation at 37 degrees C with the compound dissolved in DMSO until plaque were formed; type: functional, cell-based
In short: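 Monolayers of human foreskin fibroblasts were infected with about 50 PFU per well for 1 h at 37 °C. The inoculum was then replaced with DMEM containing 10% FBS, 0.8% carboxymethyl cellulose and diluted compound from 200-fold DMSO stocks. Plates were incubated at 37 °C until plaques formed. Plaques were counted microscopically or after 0.1% crystal violet staining. IC50 came from linear regression of % inhibition versus untreated controls.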

[5] = Toxicity on uninfected African green monkey kidney cells determined in microscopic evaluation and quantitative neutral red dye uptake assay; type: cell-based; conditions: chlorocebus sabaeus, uninfected African green monkey kidney (Vero) cells; in short: as §1
HFF [6] = assay: Antiviral activity against human cytomegalovirus (Davis strain) grown on human foreskin fibroblast cells determined by reduction in plaque formation upon incubation at 37 degrees C with the compound dissolved in DMSO; type: functional, cell-based
[7] = biological target: T2, DNA polymerase alpha catalytic subunit (Homo sapiens, UniProt P09884); assay: Inhibition of human alpha DNA polymerase (95 uL) activity in a solution containg […] HEPES (pH 7.5) upon incubation for 12 minutes at 26 degrees C with the compound dissolved in DMSO
T2 sequence (P09884 whole entry): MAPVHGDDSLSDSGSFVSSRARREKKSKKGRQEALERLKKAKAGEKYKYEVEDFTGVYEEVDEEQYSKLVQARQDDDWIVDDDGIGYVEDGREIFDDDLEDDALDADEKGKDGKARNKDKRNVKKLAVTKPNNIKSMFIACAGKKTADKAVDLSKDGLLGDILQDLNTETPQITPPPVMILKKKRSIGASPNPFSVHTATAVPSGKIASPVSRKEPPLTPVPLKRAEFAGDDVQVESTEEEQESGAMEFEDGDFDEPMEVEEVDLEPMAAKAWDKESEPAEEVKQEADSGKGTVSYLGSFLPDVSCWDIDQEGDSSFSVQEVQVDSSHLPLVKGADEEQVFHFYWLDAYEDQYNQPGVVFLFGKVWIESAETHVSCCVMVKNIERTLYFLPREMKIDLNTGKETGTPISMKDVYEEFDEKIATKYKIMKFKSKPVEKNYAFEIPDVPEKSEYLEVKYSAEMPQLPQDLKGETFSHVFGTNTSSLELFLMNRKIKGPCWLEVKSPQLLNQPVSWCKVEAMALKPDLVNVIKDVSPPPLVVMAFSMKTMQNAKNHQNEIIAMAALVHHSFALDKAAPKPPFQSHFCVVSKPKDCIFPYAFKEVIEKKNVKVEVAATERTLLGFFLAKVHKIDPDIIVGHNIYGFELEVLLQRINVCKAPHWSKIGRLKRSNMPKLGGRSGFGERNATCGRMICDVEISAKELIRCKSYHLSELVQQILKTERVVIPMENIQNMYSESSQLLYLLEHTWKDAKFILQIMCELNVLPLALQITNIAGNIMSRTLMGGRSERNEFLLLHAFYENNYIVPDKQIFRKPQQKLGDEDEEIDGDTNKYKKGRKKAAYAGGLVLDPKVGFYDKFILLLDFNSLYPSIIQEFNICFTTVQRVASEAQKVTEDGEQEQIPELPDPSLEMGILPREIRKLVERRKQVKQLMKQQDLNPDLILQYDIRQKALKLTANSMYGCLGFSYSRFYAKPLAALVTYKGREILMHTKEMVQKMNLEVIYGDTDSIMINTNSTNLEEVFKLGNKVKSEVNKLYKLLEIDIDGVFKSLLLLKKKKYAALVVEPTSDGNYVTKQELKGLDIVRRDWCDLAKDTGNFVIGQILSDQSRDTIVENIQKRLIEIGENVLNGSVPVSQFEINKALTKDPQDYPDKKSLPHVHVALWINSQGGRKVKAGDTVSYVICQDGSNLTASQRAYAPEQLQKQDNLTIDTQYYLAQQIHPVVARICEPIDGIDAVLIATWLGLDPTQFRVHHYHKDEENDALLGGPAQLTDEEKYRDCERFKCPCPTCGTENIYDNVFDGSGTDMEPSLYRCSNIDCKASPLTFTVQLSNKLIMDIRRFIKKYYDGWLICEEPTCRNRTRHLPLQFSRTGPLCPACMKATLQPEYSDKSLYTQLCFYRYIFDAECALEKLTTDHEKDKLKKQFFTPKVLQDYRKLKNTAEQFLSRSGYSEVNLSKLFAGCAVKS

Vero [8] = assay: cells; conditions: Chlorocebus sabaeus, 1 h
Vero [9] = assay: cells; conditions: Chlorocebus sabaeus, 1 h; remark: listed apart in the source
Vero [10] = assay: cells; conditions: Chlorocebus sabaeus, 1 h; remark: listed apart in the source
Vero [11] = assay: cells; conditions: Chlorocebus sabaeus, 1 h; remark: listed apart in the source
Vero [12] = assay: cells; conditions: Chlorocebus sabaeus, 1 h; remark: listed apart in the source
Vero [13] = assay: cells; conditions: Chlorocebus sabaeus, 1 h; remark: listed apart in the source
Vero [14] = assay: cells; conditions: Chlorocebus sabaeus, 1 h; remark: listed apart in the source
Vero [15] = assay: cells; conditions: Chlorocebus sabaeus, 1 h; remark: listed apart in the source
Vero [16] = assay: cells; conditions: Chlorocebus sabaeus, 1 h; remark: listed apart in the source
HFF [17] = assay: Antiviral activity against human cytomegalovirus Ad169 (WT) plaque forming unit grown on Human foreskin fibroblast cells upon incubation for 1 hour at 37 degrees C with compound dissolved in DMSO; type: functional, cell-based
In short: (§2)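 Plaque reduction: about 50 PFU added per well of a 24-well dish of the appropriate cells, 1 h at 37 °C, then the inoculum was replaced by drug-containing DMEM with 10% FBS and 0.8% carboxymethyl cellulose. DMSO stocks were 200-fold. Plates were held at 37 °C until plaques formed. Plaques were counted microscopically or after crystal violet stain. Percent inhibition was taken against the uninhibited control, with IC50 by linear regression.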

HFF [18] = assay: Antiviral activity against human cytomegalovirus Ad169 (V823A) plaque forming unit grown on Human foreskin fibroblast cells upon incubation for 1 hour at 37 degrees C with compound dissolved in DMSO; type: functional, cell-based; in short: as §2

Row | Compound | CC50 [1] | IC50 [2] | IC50 (Vero [3]) | IC50 (HFF [4]) | CC50 [5] | IC50 (HFF [6]) | IC50 [7] | IC50 (Vero [8]) | IC50 (Vero [9]) | IC50 (Vero [10]) | IC50 (Vero [11]) | IC50 (Vero [12]) | IC50 (Vero [13]) | IC50 (Vero [14]) | IC50 (Vero [15]) | IC50 (Vero [16]) | IC50 (HFF [17]) | IC50 (HFF [18])
1 | Cn1cc(C(=O)NCc2ccc(Cl)cc2)c(=O)c2cc(CCCO)sc21 | > 100 µM | 0.5 µM | 3 µM | 0.09 µM | > 100 µM | 0.6 µM | > 40 µM | – | – | – | – | – | – | – | – | – | – | –
2 | Nc1nc2c(ncn2COCCO)c(=O)[nH]1 [ACYCLOVIR] | > 100 µM | – | – | – | > 100 µM | – | – | 2.8 µM | > 10 µM | 5.4 µM | > 10 µM | > 10 µM | > 10 µM | 3.5 µM | 2.4 µM | 4.4 µM | – | –
3 | Nc1nc2c(ncn2COC(CO)CO)c(=O)[nH]1 [GANCICLOVIR] | > 100 µM | – | – | – | > 100 µM | – | – | – | – | – | – | – | – | – | – | – | 0.8 µM | 0.8 µM
